In general, ED50 refers to the dose at which the effect has come halfway, by size or by number of responders.

Consider 47 compounds from ChEMBL document CHEMBL1127013, “Glycosylated derivatives of benzophenone, benzhydrol, and benzhydril as potential venous antithrombotic agents” (1993).

What all share (assay type): functional
Test [1] relates to Rattus norvegicus. The test is described as follows: Percentage reduction of thrombus formation by weight in rat (intraperitoneal administration). Further details: concentration or dose not given beside the values. The essentials: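 Rat venous stasis thrombosis model using a factor Xa thrombogenic challenge 4 h after intraperitoneal dosing in carboxymethylcellulose at 5 mL/kg. Dose was 100 mg/kg when the mouse lethal dose exceeded 800 mg/kg, otherwise 1/10 of LD50. Body temperature was kept near 37 °C. Thrombus was excised from the split vein, dried 24 h at 55 °C and weighed. Read-out is % reduction in thrombus weight, with 5–10 rats per lot.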

The subject of test [2] is Rattus norvegicus. Description: Antithrombotic activity was determined at 100 mg/kg for nonlethal dose in rat. In a few lines:
(§1)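 Rats received 100 mg/kg intraperitoneally in (carboxymethyl)cellulose (5 mL/kg), for substances with a mouse lethal dose above 800 mg/kg. Factor Xa was injected 4 h later to induce venous thrombosis, with body temperature near 37 °C. Clamps were placed 15 min after partial flow was restored. The thrombus was excised, dried 24 h at 55 °C and weighed. The result is % reduction of thrombus weight, with 5–10 rats per lot.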

In test [3] the test system is Rattus norvegicus. The test is described as follows: Antithrombotic activity at 1/10 mg/kg in rat. In a few lines:
(§2)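 Rat venous thrombosis model with factor Xa as the thrombogenic stimulus, injected 4 h after intraperitoneal dosing in (carboxymethyl)cellulose vehicle (5 mL/kg). Dose was 1/10 of the mouse LD50. Body temperature was kept near 37 °C. The vein was clamped 15 min after partial flow was restored. The thrombus was dried 24 h at 55 °C and weighed. The result is % reduction of thrombus weight, with 5–10 rats per lot.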

Test [4] has as its system Rattus norvegicus. Description: Antithrombotic activity at 100 mg/kg in rat. In a few lines: as §1
For test [5], the system named is Rattus norvegicus. The test is described as follows: Effective dose administered by intravenous route before injection of thrombogenic agent in rat model. In a few lines: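 Intravenous dosing in rats at various times before the factor Xa thrombogenic challenge. Thrombus was isolated from the vein segment, dried 24 h at 55 °C and weighed. ED50 was calculated by linear regression with 95% confidence limits.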

For test [6], the system named is Rattus norvegicus. The test is described as follows: Antithrombotic activity at 100 mg/kg for nonlethal dose in rat. The essentials: as §1
Test [7] relates to Rattus norvegicus. The test is described as follows: Antithrombotic activity at 1/10 mg/kg for lethal dose in rat. In a few lines: as §2
Test [8] has as its system Rattus norvegicus. The test is described as follows: Effective dose administered orally (4h before injection of the thrombotic stimulus) with reduced thrombus weight in dose-related manner. Particulars: po.

Structures are written as SMILES. A value given as a limit tells only on which side of the number the result lay.

In test [1], `Cc1cc(C(=O)c2ccccc2C)ccc1O[C@@H]1OC[C@@H](O)[C@H](O)[C@H]1O` returned an Activity of 62%.

Turning to `O=C(c1ccc(O[C@@H]2O[C@H](CO)[C@@H](O)[C@H](O)[C@H]2O)cc1)c1ccc([N+](=O)[O-])cc1`, the Activity in test [1] is 0%. Also, the LD0 in test [2] is given as above 800 mg.

`O=C(c1ccc(O[C@@H]2O[C@H](CO)[C@H](O[C@@H]3O[C@H](CO)[C@@H](O)[C@H](O)[C@H]3O)[C@H](O)[C@H]2O)cc1)c1ccc([N+](=O)[O-])cc1` displayed an Activity in test [1] of 17%. In test [2], this compound had an LD0 above 800 mg.

With `O=C(c1ccc([N+](=O)[O-])cc1)c1cccc(O[C@@H]2OC[C@@H](O)[C@H](O)[C@H]2O)c1`, the Activity in test [1] is given as 61%. Besides, in test [2], the LD0 is above 800 mg.

Take `O=C(c1ccccc1)c1ccc(O[C@@H]2O[C@H](CO)[C@@H](O)[C@H](O)[C@H]2O)cc1`: the Activity in test [1] turned out to be 25%. In test [2], the LD0 is on record as above 800 mg.

For `O=C(c1ccc(O[C@@H]2OC[C@@H](O)[C@H](O)[C@H]2O)cc1)c1ccc(C(F)(F)F)cc1`, the Activity in test [1] was determined as 0%. In test [2], the LD0 is given as above 800 mg.

`O=C(c1ccccc1)c1cccc(O[C@@H]2OC[C@@H](O)[C@H](O)[C@H]2O)c1`: the Activity in test [1] was 60%. In test [2], this compound yielded an LD0 above 800 mg.

Turning to `O[C@@H]1[C@@H](O)[C@H](Oc2ccc(Cc3ccc(Cl)cc3)cc2)OC[C@H]1O`, the Activity in test [1] stood at 22%. Besides, the LD0 in test [2] was above 800 mg.

In test [1], `O=C(c1ccc(O[C@@H]2O[C@H](CO)[C@@H](O)[C@H](O)[C@@H]2O)cc1)c1ccc([N+](=O)[O-])cc1` had an Activity of 0%. For the same compound, the LD0 in test [2] is recorded as above 800 mg.

In turn, `O=C(c1ccccc1)c1ccc(O[C@@H]2OC[C@@H](O)[C@H](O)[C@H]2O)cc1` returned an LD50 in test [3] of 750 mg. The same compound returned an Activity in test [1] of 77%.

For `O=C(c1ccc(O[C@@H]2OC[C@@H](O)[C@H](O)[C@H]2O)cc1)c1ccccc1Cl`, the Activity in test [1] was 76%. Moreover, the LD0 in test [2] was above 800 mg.

In test [1], `O=C(c1ccc(O[C@@H]2O[C@H](CO)[C@H](O)[C@H](O)[C@H]2O)cc1)c1ccc([N+](=O)[O-])cc1` had an Activity of 0%. In addition, the LD0 in test [2] is listed as above 800 mg.

With `O=C(c1ccc(Cl)cc1)c1ccc(O[C@@H]2OC[C@@H](O)[C@H](O)[C@H]2O)cc1`, in test [1], the Activity came out at 37%. The LD0 in test [2] is above 800 mg.

`OC(c1ccccc1)c1cccc(O[C@@H]2OC[C@@H](O)[C@H](O)[C@H]2O)c1` (some centres undefined) gave an Activity in test [1] of 19%. In test [2], this compound displayed an LD0 above 800.

Regarding `Cc1cc(C(O)c2ccccc2C)ccc1O[C@@H]1OC[C@@H](O)[C@H](O)[C@H]1O` (some centres undefined), the Activity in test [1] worked out at 14%. The compound also returned an LD50 in test [4] of 450 mg.

The compound `O=[N+]([O-])c1cccc(Cc2ccc(O[C@@H]3OC[C@@H](O)[C@H](O)[C@H]3O)cc2)c1` had an Activity in test [1] of 32%. The same compound returned an LD0 in test [2] above 800 mg.

In test [1], `Cc1ccccc1C(=O)c1cccc(O[C@@H]2OC[C@@H](O)[C@H](O)[C@H]2O)c1` registered an Activity of 0%. The compound further displayed an LD0 in test [2] above 800 mg.

In test [1], `O[C@@H]1[C@@H](O)[C@H](Oc2cccc(Cc3ccccc3)c2)OC[C@H]1O` registered an Activity of 39%. This compound also returned an LD50 in test [4] of 200 mg.

In turn, `OC(c1ccc(O[C@@H]2OC[C@@H](O)[C@H](O)[C@H]2O)cc1)c1ccccc1Cl` (some centres undefined) showed an Activity in test [1] of 51%. Further, in test [2], the LD0 was above 800 mg.

In test [1], `O[C@@H]1[C@@H](O)[C@H](Oc2ccc(Cc3ccccc3Cl)cc2)OC[C@H]1O` came in with an Activity of 0%. The compound further had an LD0 in test [2] above 800 mg.

`O=C(c1ccc(O[C@@H]2OC[C@@H](O)[C@H](O)[C@H]2O)cc1)c1cccc([N+](=O)[O-])c1`: the Activity in test [1] was 39%. The compound further displayed an LD0 in test [2] above 800 mg.

On to `O[C@@H]1[C@@H](O)[C@H](Oc2cccc(Cc3ccc(Cl)cc3)c2)OC[C@H]1O`, for which the Activity in test [1] is reported as 46%. In test [4], this compound gave an LD50 of 500 mg.

In test [5], `O=C(O)C1OC(OC2C(COS(=O)(=O)O)OC(CO)C(NS(=O)(=O)O)C2O)C(OS(=O)(=O)O)C(O)C1CO` (centres undefined) had an ED50 of 0.15 mg/kg.

Compound `O[C@@H]1[C@@H](O)[C@H](Oc2ccc(Cc3ccc(Cl)cc3Cl)cc2)OC[C@H]1O` yielded an Activity in test [1] of 25%. Besides, in test [4], the LD50 came out at 640 mg.

In turn, `OC(c1ccc(Cl)cc1)c1cccc(O[C@@H]2OC[C@@H](O)[C@H](O)[C@H]2O)c1` (some centres undefined) displayed an Activity in test [1] of 0%. In test [2], this compound yielded an LD0 above 800 mg.

`N#Cc1ccc(C(=O)c2ccc(O[C@@H]3OC[C@@H](O)[C@H](O)[C@H]3O)cc2)cc1` registered an Activity in test [1] of 0%.

Regarding `Cc1ccc(C(=O)c2cccc(O[C@@H]3OC[C@@H](O)[C@H](O)[C@H]3O)c2)cc1`, the Activity in test [1] is 0%. This compound gave an LD0 in test [2] above 800 mg.

`O=C(c1ccc(O[C@@H]2OC[C@@H](O)[C@H](O)[C@H]2O)cc1)c1ccc([N+](=O)[O-])cc1` gave an Activity in test [1] of 0%. Besides, in test [2], the LD0 was above 800 mg.

As for `Cc1ccc(O[C@@H]2OC[C@@H](O)[C@H](O)[C@H]2O)c(C(=O)c2ccccc2C)c1`, the Activity in test [1] was 0%. The LD0 in test [2] was above 800 mg.

Consider `C[C@@H]1O[C@H](Oc2ccc(C(=O)c3ccc([N+](=O)[O-])cc3)cc2)[C@H](O)[C@H](O)[C@H]1O`, for which the Activity in test [1] worked out at 0%. In test [2], this compound came in with an LD0 above 800 mg.

Regarding `OC(c1ccc(Cl)cc1)c1ccc(O[C@@H]2OC[C@@H](O)[C@H](O)[C@H]2O)cc1` (some centres undefined), in test [1], the Activity came to 39%. In test [2], this compound returned an LD0 above 800 mg.

As to `O=C(c1ccc(Cl)cc1)c1cccc(O[C@@H]2OC[C@@H](O)[C@H](O)[C@H]2O)c1`, the Activity in test [1] is listed as 0%. Further, the LD50 in test [6] turned out to be 220 mg.

In test [1], `O=C(c1ccc(O[C@H]2OC[C@@H](O)[C@H](O)[C@H]2O)cc1)c1ccc([N+](=O)[O-])cc1` returned an Activity of 38%. For the same compound, in test [7], the LD50 was 600 mg.

With `COc1ccc(Cc2ccc(O[C@@H]3OC[C@@H](O)[C@H](O)[C@H]3O)cc2)cc1`, the Activity in test [1] stood at 43%. Further, the LD0 in test [2] was above 800 mg.

In test [1], `O=C(c1ccc(OC2O[C@H](CO)[C@@H](O[C@@H]3O[C@H](CO)[C@H](O)[C@H](O)[C@H]3O)[C@H](O)[C@H]2O)cc1)c1ccc([N+](=O)[O-])cc1` (some centres undefined) came in with an Activity of 0%. The LD0 in test [2] was above 800 mg.

`Cc1ccc(C(=O)c2ccc(O[C@@H]3OC[C@@H](O)[C@H](O)[C@H]3O)cc2)cc1` gave an Activity in test [1] of 0%. In addition, the LD0 in test [2] is given as above 800 mg.

Regarding `O=[N+]([O-])c1ccc(C(O)c2ccc(O[C@@H]3OC[C@@H](O)[C@H](O)[C@H]3O)cc2)cc1` (some centres undefined), the Activity in test [1] came out at 80%. Besides, the results for the ED50 in test [8] and in test [5] were 48 mg/kg and 17.8 mg/kg, respectively. This compound had an LD0 in test [2] above 800 mg.

The compound `O=[N+]([O-])c1cccc(C(O)c2ccc(O[C@@H]3OC[C@@H](O)[C@H](O)[C@H]3O)cc2)c1` (some centres undefined) had an Activity in test [1] of 63%. This compound also displayed an LD50 in test [4] of 600 mg.

Consider `O=[N+]([O-])c1ccc(Cc2ccc(O[C@@H]3OC[C@@H](O)[C@H](O)[C@H]3O)cc2)cc1`, for which the Activity in test [1] worked out at 80%. In test [8], this compound showed an ED50 of 24 mg/kg. In addition, in test [4], the LD50 was 650 mg.

In turn, `O[C@@H]1[C@@H](O)[C@H](Oc2ccc(Cc3ccccc3)cc2)OC[C@H]1O` showed an Activity in test [1] of 12%. The compound also gave an LD0 in test [2] above 800 mg.

Compound `O=C(c1ccc(O[C@@H]2OC[C@@H](O)[C@H](O)[C@H]2O)cc1)c1ccc(Cl)cc1Cl` gave an Activity in test [1] of 18%. In test [2], this compound displayed an LD0 above 800 mg.

The compound `COc1ccc(C(=O)c2ccc(O[C@@H]3OC[C@@H](O)[C@H](O)[C@H]3O)cc2)cc1` yielded an Activity in test [1] of 44%. Further, the LD0 in test [2] was above 800 mg.

`O=C(c1ccc(Cl)cc1)c1ccc(O[C@@H]2O[C@H](CO)[C@@H](O)[C@H](O)[C@H]2O)cc1` registered an Activity in test [1] of 0%. This compound also yielded an LD0 in test [2] above 800 mg.

For `OC(c1ccc(O[C@@H]2OC[C@@H](O)[C@H](O)[C@H]2O)cc1)c1ccc(Cl)cc1Cl` (some centres undefined), the Activity in test [1] is on record as 37%. The LD50 in test [4] was determined as 350 mg.

In turn, `O=C(c1ccc(Cl)cc1)c1ccc(O[C@@H]2O[C@H](CO)[C@H](O)[C@H](O)[C@H]2O)cc1` returned an Activity in test [1] of 0%. Moreover, in test [2], the LD0 is recorded as above 800 mg.

Take `O=C(c1ccc(O[C@H]2O[C@H](CO)[C@@H](O)[C@H](O)[C@@H]2O)cc1)c1ccc([N+](=O)[O-])cc1`: the Activity in test [1] is recorded as 0%. The compound further gave an LD0 in test [2] above 800 mg.

In test [1], `OC(c1ccccc1)c1ccc(O[C@@H]2OC[C@@H](O)[C@H](O)[C@H]2O)cc1` (some centres undefined) gave an Activity of 37%. In test [2], this compound had an LD0 above 800 mg.
